KCNK3 block = human KCNK3 channel inhibitors, primary screen, CHO cells, FluxOR thallium flux, B-score; Potassium channel subfamily K member 3 (Homo sapiens), O14649; FluxOR fluorescence; active compounds read low; B-score at 10 µM; 0.84% of 340,000 active; AID 602410, 2012;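 active = B-score under library mean minus 4 SD, starting fluorescence ratio at most library mean plus 5 SD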;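 note: more negative B-score means stronger inhibition of thallium flux through KCNK3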
Target sequence (O14649 whole entry, looked up): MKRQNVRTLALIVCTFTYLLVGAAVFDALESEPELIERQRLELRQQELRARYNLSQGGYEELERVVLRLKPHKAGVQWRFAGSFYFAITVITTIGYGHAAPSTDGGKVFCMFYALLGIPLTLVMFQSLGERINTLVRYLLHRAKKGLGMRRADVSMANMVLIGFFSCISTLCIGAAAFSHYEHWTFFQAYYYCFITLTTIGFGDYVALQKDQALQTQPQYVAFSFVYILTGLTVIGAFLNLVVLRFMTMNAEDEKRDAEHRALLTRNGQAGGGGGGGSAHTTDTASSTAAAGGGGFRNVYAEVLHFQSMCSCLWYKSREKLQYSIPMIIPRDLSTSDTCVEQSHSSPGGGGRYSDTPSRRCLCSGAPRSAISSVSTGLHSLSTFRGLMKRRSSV
KCNQ1 pot = potentiators or activators of KCNQ1 channel, primary screen, cell-based, thallium flux, high-throughput | B-score at 10 µM | CHO-K1 KCNQ1, thallium flux FluxOR fluorescence; active compounds read high | Potassium voltage-gated channel subfamily KQT member 1 (Homo sapiens), P51787 | 0.35% of 310,000 active;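 active = fluorescence ratio B-score, a plate-corrected score, at least three library SD, with initial intensity B-score within 5 SD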
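Test system: CHO-K1 cells stably expressing KCNQ1 / Medium: assay buffer / Also added: depolarizing K+/Tl+ stimulus, K2SO4 and Tl2SO4 each 12.5 mM in 5x stock / Incubation: 90 min dye loading and 20 min compound exposure, both at room temperature / Signal: thallium influx via FluxOR fluorescence, kinetic imaging / Evaluation: B score of baseline-normalized fluorescence ratio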
KCNK9 block = KCNK9 potassium channel inhibitors, primary screen, HEK293 cells, thallium flux | Potassium channel subfamily K member 9 (Homo sapiens), Q9NPC2 | FluxOR thallium flux fluorescence; active compounds read low | B-score at 10 µM | 1.2% of 310,000 active;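 active = ratio B-score over 3 SD below the library mean, with starting fluorescence within 5 SD of its mean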;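 note: negative B-score means less thallium flux so channel inhibition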
Kir21 inh = inhibitors of mouse Kir2.1 inward-rectifier potassium channel | AID 1672, 2009 | Inward rectifier potassium channel 2 (Mus musculus), P35561 | 0.85% of 310,000 active | HEK293-Kir2.1, FluxOR thallium flux fluorescence; active compounds read low | B-score at 10 µM;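 active = fluorescence ratio B-score at or below minus 3 SD of library scores, with starting-brightness B-score within 2 SD, cut at about -4.2 in these data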;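 note: channel flux triggered by added potassium and thallium sulfate stimulus; B-score of peak minus minimum fluorescence over baseline after thallium stimulus; more negative B-score means stronger Kir2.1 block with less thallium influx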
KCNQ1 block = inhibitors of human KCNQ1 channel, primary screen, cell-based, thallium flux, high-throughput. Potassium voltage-gated channel subfamily KQT member 1 (Homo sapiens), P51787. 1.3% of 310,000 active. B-score at 10 µM. CHO-K1 KCNQ1, FluxOR thallium flux fluorescence; active compounds read high. AID 2642, 2010;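 active = compounds whose thallium flux B-score, printed positive for inhibition, exceeds three library SD while starting fluorescence stays within three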;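 note: channel opened by potassium depolarization with thallium stimulus after 20 min compound exposure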
hERG rescue = hERG rescue from dofetilide block, primary screen, cell-based, CHO-hERG, FluxOR thallium flux, dofetilide IC70; Voltage-gated inwardly rectifying potassium channel KCNH2 (Homo sapiens), Q12809; dofetilide IC70 present; activation (rescue from dofetilide block), less the hit threshold, % at 10 µM; 0.51% of 310,000 active;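 active = activation above the mean of controls blocked by dofetilide plus 5 SD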;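 note: thallium influx through hERG after potassium depolarization seen as dye fluorescence rise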
Active calls of the source: *; i = inactive; / = not tested or not shown. This is a sample that favours compounds with a hit; in the whole collection about 3.7% have one here.

SMILES | KCNK3 block | KCNQ1 pot | KCNK9 block | Kir21 inh | KCNQ1 block | hERG rescue
CON(C)c1nc(OCCNC(=O)OCc2ccc(Cl)cc2Cl)nc(N(C)C)n1 | i | i | i | -4.3* | i | -7
S=C(NCc1ccccc1)N1CCn2cccc2C1c1cccnc1 (stereo unspecified) | i | i | i | 3.1 | i | -7
CSC(=S)N/N=C/c1ccc(N(C)C)cc1 | i | 9* | i | 1.1 | i | -11
CCOc1cc(CNCc2ccccc2)ccc1OCc1ccc(Cl)cc1 | i | i | i | -10 | 7* | -21
CC(C)C(=O)NC(Nc1ccccc1F)C(Cl)(Cl)Cl (stereo unspecified) | i | i | i | -4.5* | i | -2
CC(C)C(NC(=O)C1(NC(=O)OCc2ccccc2)CCCC1)C(=O)O (stereo unspecified) | i | / | / | / | / | /
CNS(=O)(=O)c1cnccc1N1CCN(c2cccc(Cl)c2)CC1 | i | i | i | 0.08 | i | -9
Cc1cc2n(n1)C(c1ccc3c(c1)OCO3)Nc1ccccc1-2 (stereo unspecified) | i | i | i | 1.5 | i | -17
O=C(c1ccc(Cl)cc1)N1CCCOC1 | i | i | i | -0.27 | i | 7.0*
O=C(CSc1ccc(Cl)cc1)N1N=CCC1c1ccccc1 (stereo unspecified) | i | i | i | -6.1* | i | -7
COc1cc2c(cc1OC)CN(c1nc(-c3cccnc3)nc3ccccc13)CC2 | i | i | -7.5* | -2.6 | i | -31
O=C(N/N=C\c1cn(-c2ccccc2)nc1-c1ccccc1)c1ccc2c(c1)OCO2 | i | i | -6.8* | 0.14 | i | -36
C/C(=N\Nc1nc2c(s1)CCCC2)c1ccc(Cl)cc1 | i | i | i | 0.02 | 6* | -6
CCc1ccc(S(=O)(=O)NCc2csc(-c3ccccc3)n2)s1 | i | i | i | -6.3* | i | -7
O=c1cc(C(O)C[N+](=O)[O-])occ1OCc1ccccc1 (stereo unspecified) | i | i | i | 0.08 | i | -11
O=C(/C=C/c1ccc([N+](=O)[O-])cc1)NCCOc1ccc(F)cc1 | i | i | i | 0 | i | 5.5*
O=C(CSc1ncn[nH]1)NCCC(c1ccccc1)c1ccccc1 | i | i | i | -5.2* | i | -5
O=S(=O)(NCCc1ccccc1)c1ccc(Br)s1 | i | i | i | -4.2* | i | -6
O=C(CSCc1ccccc1Br)NNC(=S)NCc1ccco1 | i | i | i | -1.1 | i | -16
CC(C(=O)OCC(=O)NC1CCCCC1)N1C(=O)c2ccccc2C1=O (stereo unspecified) | i | / | / | / | / | /
O=C(CNS(=O)(=O)c1ccc(Cl)cc1)NC1CCCCC1 | i | / | / | / | / | /
O=C(NC1CCN(Cc2ccccc2)CC1)c1cccc(S(=O)(=O)Nc2cc(C(F)(F)F)ccc2Cl)c1 | i | i | i | -0.14 | i | -18
COc1ccccc1C(=O)NCC(=O)NCC1(N2CCCCC2)CCCCC1 | i | i | i | -0.82 | i | -4
CC(C)NC(=O)Nc1cccc(Cl)c1 | i | i | i | -1.7 | i | -12
Cn1nnc(-c2ccc(OCc3ccccc3F)cc2)n1 | i | i | i | 0.53 | i | -3
SMILES | KCNK3 block | KCNQ1 pot | KCNK9 block | Kir21 inh | KCNQ1 block | hERG rescue
CCCCn1cc(C(=O)c2cc(Br)ccc2O)cc(C#N)c1=O | i | i | i | 0 | i | -12
O=C(N1CCN(c2ccc(F)cc2)CC1)C1(c2cccs2)CCOCC1 | i | i | i | 1.7 | i | -11
CN(C)S(=O)(=O)c1ccc(N2CCCC2)c(C(=O)OCC(=O)NC2(C#N)CCCCC2)c1 | i | i | i | 1.6 | i | -10
O=S(=O)(Nc1nc2ccccc2nc1Cl)c1ccc(Br)cc1 | i | i | i | -1 | 9* | -10
Cc1ccc(S(=O)(=O)N2CCC(C(=O)OCC(=O)N3CCCC(C)C3)CC2)cc1C (stereo unspecified) | i | i | i | -0.42 | i | -14
Cc1ccc(C(=O)CC(=O)c2cc(Cl)ccc2O)cc1 | i | 30* | i | 1.4 | i | -1
Cc1ccc(/C=C2\SC(=S)N(/N=C/c3cc([N+](=O)[O-])ccc3O)C2=O)o1 | i | i | i | 0.08 | 6* | -3
CCCCCCn1c(C(C)NC(=O)c2ccco2)nc2ccccc21 (stereo unspecified) | i | i | i | -9* | i | -7
COc1ccc(OCC(=O)NNC(=O)c2ccccc2OCc2c(C)noc2C)cc1 | i | i | -7.5* | -0.91 | i | -15
CCOc1ccc(OCCOCCOc2c(Cl)cccc2Cl)cc1 | i | i | i | 0.95 | i | -13
CCOC(=O)c1c(NC(=S)NCCc2ccccc2)sc2c1CC(C(C)C)OC2 (stereo unspecified) | i | 8* | i | 1.3 | i | 1
CC1(C)c2ssc(=S)c2-c2ccccc2N1C(=O)CSC1=NCCS1 | i | i | i | 0 | i | -8
O=C(N/N=C/c1cc([N+](=O)[O-])ccc1O)c1ccc(COc2ccc3c(c2)CCC3)o1 | i | i | i | -1.2 | i | 14*
Nn1c(-c2ccc(O)cc2)nnc1-c1ccc(O)cc1 | i | i | i | 0.04 | i | -16
CC(C)C12CN3CC(C(C)C)(CN(C1)C3c1ccc([N+](=O)[O-])o1)C2=O (stereo unspecified) | i | i | i | 0.04 | i | -6
CN(C)C(CNS(=O)(=O)c1cc([N+](=O)[O-])ccc1Cl)c1ccco1 (stereo unspecified) | i | / | / | / | / | /
O=C(Oc1ccc2c(=O)c(Oc3ccc4ccccc4c3)coc2c1)c1cncc(Br)c1 | i | i | i | 0.1 | i | 11*
C/C=C(\C)C(=O)OC1CC(C)(C)C[C@H]2C3=CC[C@@H]4[C@@]5(C)CCC(O[C@@H]6O[C@@H](C(=O)O)[C@@H](O)C(O[C@@H]7OC[C@H](O)[C@@H](O)[C@@H]7O[C@@H]7OC(CO)C(O)[C@@H](O)[C@@H]7O)C6O[C@@H]6OC(CO)C(O)C(O)C6O)[C@@](C)(CO)[C@@H]5CC[C@]4(C)[C@]3(C)CC(O)[C@@]12CO (stereo partly specified) | i | / | / | / | / | /
Fc1ccc(C2CCNCC2COc2ccc3c(c2)OCO3)cc1 (stereo unspecified) | i | i | i | -6.5* | i | -8
Cc1ccc(NC(=O)COC(=O)CCc2c(C)nc3ncnn3c2C)cc1C | i | / | / | / | / | /

Bioassay records as filed in PubChem BioAssay.
